For 14 compounds, IC50 and EC50 results are on record in ChEMBL document CHEMBL1149307, “Potent and selective farnesyl transferase inhibitors” (J Med Chem, 2004).

Assay [1] can be described thus: Inhibition of Sprague-Dawley rat brain FTase by continuous fluorescence assay. In outline:
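Enzyme source: cytosolic fraction (100 000g supernatant) of brains from male Sprague–Dawley rats aged 9–10 weeks, kept at -80 °C. Reaction: 50 mM Tris-HCl pH 7.5, 5 mM MgCl2, 10 μM ZnCl2, 5 mM DTT, 0.01% n-dodecyl-β-D-maltoside, 5.4 mg/mL cytosolic protein, 1.3 μM dansyl-CVIM, 25 μM FPP. Run at 25 °C, fluorescence (ex 340/em 505 nm) recorded 10 min. IC50 obtained by fitting ΔF/Δt versus inhibitor concentration.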

Assay [2] can be described thus: Inhibition of Sprague-Dawley rat brain GGTI by continuous fluorescence assay. The gist of the method:
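GGT-I source: rat brain cytosol (male Sprague–Dawley, 100 000g supernatant). Buffer: 50 mM Tris-HCl pH 7.5, 5 mM MgCl2, 10 μM ZnCl2, 5 mM DTT, 0.01% dodecyl maltoside, 5.4 mg/mL protein, 4 μM dansyl-GCVLL, 10 μM GGPP. Incubated at 25 °C; fluorescence followed for 10 min at ex 340/em 505 nm. IC50 taken from sigmoid fit of rate against inhibitor concentration.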

The next assay concerns L1210. The experiment in a line: Growth inhibition of mouse L1210 cells by MTT assay after 72 hrs. In kind it is functional, cell-based. To be noted: L1210, 72 h. The gist of the method:
(§1)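 Cells (H-Ras-transformed NIH3T3 fibroblasts; K-Ras-transformed DLD-1 colon adenocarcinoma; L-1210 leukaemia) grown in RPMI + 10% fetal calf serum. Seeded and allowed to grow 24 h, then exposed to a range of inhibitor concentrations for 72 h, 1% DMSO final. Growth read by colorimetric MTT assay; EC50 derived.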

The test system of another assay is DLD-1. In words: Growth inhibition of human DLD1 cells by MTT assay after 72 hrs. It is filed as functional, cell-based. To be noted: DLD-1, 72 h. The gist of the method: as §1
(In general: Tetrazolium assays rely on reduction of a dye to a coloured formazan, in cell work by metabolically active cells.)

The next assay concerns NIH3T3. In words: Growth inhibition of H-Ras transformed […] cells by MTT assay after 72 hrs. In kind it is functional, cell-based. The note with it: Mus musculus, NIH3T3, 72 h. The gist of the method:
as §1

pEC50, pIC50: −log10 of the molar value.

The term pIC50 denotes −log10 of the IC50, conventionally taken in molar units. Low readings indicate a large IC50, high ones a small IC50. Turning to `CSCC[C@@H](C(=O)O)N(C(=O)c1ccccc1)C1CCN(Cc2cncn2Cc2ccc(C#N)cc2)CC1`, the pIC50 is 8.00 in assay [1] and less than 5.70 in assay [2].
The corresponding values for `CCC(C)[C@@H](C(=O)OC)N(C(=O)c1ccccc1)C1CCN(Cc2cncn2Cc2ccc(C#N)cc2)CC1` (stereo partly specified) are 7.49 and less than 5.70.
Taken in the same sequence, the figures for `CC(C)C[C@H](NC(=O)c1ccc(NC(=O)[C@@H](N)CS)cc1-c1ccccc1)C(=O)O` were 7.25 and 7.91.
On to `COC(=O)[C@H](CCSC)N(C(=O)c1ccccc1)C1CCN(Cc2cncn2Cc2ccc(C(F)(F)F)cc2)CC1`, for which the negative-log IC50 (pIC50) in assay [1] was 7.36.
Regarding `COC(=O)[C@H](CCSC)N(C(=O)c1ccccc1)C1CCN(Cc2cncn2Cc2ccc(C)cc2)CC1`, in assay [1], the pIC50 is 6.22.
The term pEC50 denotes the EC50 on a negative log10 scale, so that one unit is a factor of ten. The low end stands for a high EC50, the high end for a low EC50. `COC(=O)[C@H](CCSC)N(C(=O)c1ccccc1)C1CCN(C(=O)C(N)CS)CC1` (stereo partly specified): the pIC50 in assay [1] was 7.64; in assay [2] it was less than 7.00. The values for the pEC50 in the assay on L1210 and in the assay on DLD-1 were less than 5.00 and 4.74, respectively.
Turning to `COC(=O)[C@H](CCSC)N(C(=O)c1ccccc1)C1CCN(Cc2cncn2Cc2ccccc2)CC1`, the negative-log IC50 (pIC50) in assay [1] is 6.40.
The same measure, in the same setting: to `COC(=O)[C@H](CCSC)N(C(=O)c1ccccc1)C1CCN(Cc2cncn2Cc2ccc(OC)cc2)CC1` belongs 6.24.
Consider `COC(=O)[C@H](CCSC)N(Cc1ccccc1)C1CCN(Cc2cncn2Cc2ccc(C#N)cc2)CC1`, for which the pIC50 was 8.63 in assay [1] and less than 5.70 in assay [2]. The pEC50 is less than 5.30 in the assay with L1210 and 4.89 in the assay with DLD-1.
With `COC(=O)[C@H](Cc1ccccc1)N(C(=O)c1ccccc1)C1CCN(Cc2cncn2Cc2ccc(C#N)cc2)CC1`, the pIC50 in assay [1] was 7.66; in assay [2], less than 5.70.
Taken in the same sequence, the figures for `N#Cc1ccc(Cn2cncc2CN2CCC(N(C(=O)c3ccccc3)[C@@H](Cc3ccccc3)C(=O)O)CC2)cc1` were 7.27 and less than 5.70.
As to `COC(=O)[C@H](CCSC)N(C(=O)c1ccccc1)C1CCN(Cc2cncn2Cc2ccc(C#N)cc2)CC1`, the negative logarithm of the IC50 (pIC50) in assay [1] was 8.34; in assay [2] it was less than 5.70. For the same compound, the figures for the pEC50 in the assay on L1210, with DLD-1 and with NIH3T3 were 7.70, 5.04 and 5.88, respectively.
In the case of `CSCC[C@H](NC(=O)c1ccc(NC(=O)[C@@H](N)CS)cc1)C(=O)O`, the negative logarithm of the IC50 (pIC50) is 7.14 in assay [1] and less than 7.00 in assay [2].
Turning to `CSCC[C@H](NC(=O)[C@H](Cc1ccccc1)NC[C@@H](NC[C@@H](N)CS)C(C)C)C(=O)O`, the negative-log IC50 (pIC50) was 7.47 in assay [1] and less than 5.30 in assay [2].
